Reference: PMC12853403 (ACS infectious diseases, 2025)

How the values were obtained:
[1] = biological target: Eg.TRPMPZQ (Echinococcus granulosus, UniProt W6UVV9); experiment: Ca2+ reporter assay in HEK293 cells, Eg.TRPMPZQ; assay type: cell-based; settings: EC50 at Eg.TRPMPZQ / EC50 at Sm.TRPMPZQ
[2] = system: Se.TRPMPZQ; experiment: Functional profiling; assay type: cell-based, Spirometra erinaceieuropaei
[3] = system: E. multilocularis protoscoleces; experiment: Cestode motility assay on protoscoleces; assay type: cell-based; settings: Echinococcus multilocularis, read-out: EC50, motility of E. multilocularis protoscoleces
[4] = system: Sm.TRPMPZQ[D1677E]; experiment: Functional profiling at Sm.TRPMPZQ[D1677E] mutant; assay type: cell-based, Schistosoma mansoni; settings: construct lacks the cestode-specific S1 histidine
Summary of the method: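 Transiently transfected HEK293 cells (Lipofectamine-2000) replated after 24 h at 20,000 cells/well. 24 h later, loaded with Fluo-4 NW for 1 h at 37 °C in HBSS with 2.5 mM probenecid and 20 mM HEPES. FLIPR Ca2+ read at room temperature: 20 s baseline, then compound, then 250 s. Peak minus basal, normalized to (±)-PZQ at the same channel. Three-parameter fit, bottom fixed at 0%. EC50 mean ± SEM, n ≥ 3 transfections.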

[5] = in humans; cited from earlier work
[6] = cited from earlier work
[7] = cited from earlier work; remark: listed apart in the source

## O=C(C1CCCCC1)N1CC(=O)N2CCc3ccccc3[C@@H]2C1 [(R)-PZQ]
[1]
  difference in potency between Eg.TRPMPZQ and Sm.TRPMPZQ: ~ 4 fold
[2]; read-out: EC50 at Se.TRPMPZQ, mean ± SEM
  EC50: 1000 ± 300 nM
[2]; relative to (R)-PZQ at Eg.TRPMPZQ
  efficacy (Bmax) at Se.TRPMPZQ: 17 ± 0.8 % of (R)-PZQ at Eg.TRPMPZQ
[3]
  EC50: 7.7 ± 1.3 nM

## O=C(C1CCCCC1)N1CC(=O)N2CCc3ccccc3C2C1 (stereo not shown) [PZQ, praziquantel]
[4]
  activity at Sm.TRPMPZQ[D1677E] mutant: unable to be activated
[2]
  agonist character at Se.TRPMPZQ: partial agonist
[5]
  half time: 2 to 3 h

## O=C(C1CCCCC1)N1CC(=O)N2CCCc3ccccc3C2C1 (stereo not shown) [epsiprantel]
[6]
  absorption from the gastrointestinal tract: poorly absorbed
[7]
  solubility: very insoluble

## O=C(C1CCCCC1)N1CC(=O)N2CCc3ccccc3[C@H]2C1 [(S)-PZQ]
[1]
  difference in potency between Eg.TRPMPZQ and Sm.TRPMPZQ: ~ 100 fold
